Test system: U2OS
Assay: Multiplex assay against U2OS
Assay type: toxicity, cell-based
Details: human
Method in brief: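 Compound was added to live cells that had been stained at seeding with Hoechst33342, BioTracker Green Microtubule Cytoskeleton Dye, MitoTracker Red and Annexin V Alexa Fluor 680, and imaging followed on a CQ1 microscope at 37°C and 5% CO2. CellPathfinder machine-learning gating divided cells into Hoechst high-intensity objects or normal cells, normal cells into healthy, pyknosed or fragmented nuclei, and pyknosed cells into mitotic or apoptotic. Tubulin, mitochondrial-mass and membrane-permeability phenotypes are per cents of healthy-nucleus cells.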

[1] = 12 h, 1 µM, compound concentration 1 uM, replicate 1
[2] = 12 h, 1 µM, compound concentration 1 uM, replicate 2
[3] = 12 h, 10 µM, compound concentration 10 uM, replicate 1
[4] = 12 h, 10 µM, compound concentration 10 uM, replicate 2
[5] = 24 h, 1 µM, compound concentration 1 uM, replicate 1
[6] = 24 h, 1 µM, compound concentration 1 uM, replicate 2
[7] = 24 h, 10 µM, compound concentration 10 uM, replicate 1
[8] = 24 h, 10 µM, compound concentration 10 uM, replicate 2
[9] = 48 h, 1 µM, compound concentration 1 uM, replicate 1
[10] = 48 h, 1 µM, compound concentration 1 uM, replicate 2
[11] = 48 h, 10 µM, compound concentration 10 uM, replicate 1
[12] = 48 h, 10 µM, compound concentration 10 uM, replicate 2

## N[C@](CC1c2ccccc2Oc2ccccc21)(C(=O)O)[C@H]1C[C@@H]1C(=O)O
[1]
  Population Apoptotic (%): 80%
  Population Fragmented Nuclei (%): 22%
  Population Healthy Nuclei (%): 67%
  Population Hoechst High Intensity Objects (%): 1%
  Population Membrane Permeable-Phenotype (%): 6%
  Population Mitochondria Different-Phenotype (%): 2%
  Population Mitotic Cells (%): 20%
  Population Normal (%): 98%
  Population Pyknosed Nuclei (%): 9%
  Population Tubulin-Different-Phenotype (%): 4%
  Total Cell Count: 218
[2]
  Population Apoptotic (%): 72%
  Population Fragmented Nuclei (%): 10%
  Population Healthy Nuclei (%): 79%
  Population Membrane Permeable-Phenotype (%): 1%
  Population Mitochondria Different-Phenotype (%): 8%
  Population Mitotic Cells (%): 27%
  Population Tubulin-Different-Phenotype (%): 3%
  Total Cell Count: 114
[3]
  Population Apoptotic (%): 84%
  Population Fragmented Nuclei (%): 18%
  Population Healthy Nuclei (%): 72%
  Population Hoechst High Intensity Objects (%): 3%
  Population Membrane Permeable-Phenotype (%): 5%
  Population Mitochondria Different-Phenotype (%): 3%
  Population Mitotic Cells (%): 16%
  Population Normal (%): 96%
  Population Pyknosed Nuclei (%): 8%
  Population Tubulin-Different-Phenotype (%): 2%
  Total Cell Count: 295
[4]
  Population Apoptotic (%): 83%
  Population Fragmented Nuclei (%): 19%
  Population Healthy Nuclei (%): 76%
  Population Hoechst High Intensity Objects (%): 0%
  Population Membrane Permeable-Phenotype (%): 7%
  Population Mitochondria Different-Phenotype (%): 0%
  Population Normal (%): 100%
  Population Pyknosed Nuclei (%): 4%
  Total Cell Count: 141
[5]
  Population Apoptotic (%): 78%
  Population Fragmented Nuclei (%): 20%
  Population Healthy Nuclei (%): 70%
  Population Hoechst High Intensity Objects (%): 1%
  Population Membrane Permeable-Phenotype (%): 1%
  Population Mitochondria Different-Phenotype (%): 1%
  Population Mitotic Cells (%): 21%
  Population Normal (%): 98%
  Population Pyknosed Nuclei (%): 8%
  Population Tubulin-Different-Phenotype (%): 1%
  Total Cell Count: 272
[6]
  Population Apoptotic (%): 63%
  Population Fragmented Nuclei (%): 14%
  Population Healthy Nuclei (%): 77%
  Population Hoechst High Intensity Objects (%): 0%
  Population Membrane Permeable-Phenotype (%): 4%
  Population Mitochondria Different-Phenotype (%): 5%
  Population Mitotic Cells (%): 36%
  Population Normal (%): 99%
  Population Tubulin-Different-Phenotype (%): 2%
  Total Cell Count: 137
[7]
  Population Apoptotic (%): 80%
  Population Fragmented Nuclei (%): 13%
  Population Healthy Nuclei (%): 79%
  Population Hoechst High Intensity Objects (%): 3%
  Population Membrane Permeable-Phenotype (%): 3%
  Population Mitochondria Different-Phenotype (%): 3%
  Population Mitotic Cells (%): 20%
  Population Normal (%): 96%
  Population Pyknosed Nuclei (%): 7%
  Population Tubulin-Different-Phenotype (%): 1%
  Total Cell Count: 365
[8]
  Population Apoptotic (%): 81%
  Population Fragmented Nuclei (%): 15%
  Population Healthy Nuclei (%): 77%
  Population Hoechst High Intensity Objects (%): 0%
  Population Membrane Permeable-Phenotype (%): 8%
  Population Mitochondria Different-Phenotype (%): 1%
  Population Mitotic Cells (%): 18%
  Population Normal (%): 99%
  Population Pyknosed Nuclei (%): 6%
  Population Tubulin-Different-Phenotype (%): 3%
  Total Cell Count: 164
[9]
  Population Apoptotic (%): 89%
  Population Fragmented Nuclei (%): 14%
  Population Healthy Nuclei (%): 75%
  Population Hoechst High Intensity Objects (%): 2%
  Population Membrane Permeable-Phenotype (%): 3%
  Population Mitochondria Different-Phenotype (%): 1%
  Population Mitotic Cells (%): 10%
  Population Normal (%): 97%
  Population Pyknosed Nuclei (%): 9%
  Population Tubulin-Different-Phenotype (%): 1%
  Total Cell Count: 403
[10]
  Population Apoptotic (%): 85%
  Population Fragmented Nuclei (%): 16%
  Population Healthy Nuclei (%): 72%
  Population Hoechst High Intensity Objects (%): 1%
  Population Membrane Permeable-Phenotype (%): 5%
  Population Mitochondria Different-Phenotype (%): 3%
  Population Mitotic Cells (%): 15%
  Population Normal (%): 98%
  Population Pyknosed Nuclei (%): 10%
  Population Tubulin-Different-Phenotype (%): 4%
  Total Cell Count: 190
[11]
  Population Apoptotic (%): 90%
  Population Fragmented Nuclei (%): 15%
  Population Healthy Nuclei (%): 77%
  Population Hoechst High Intensity Objects (%): 1%
  Population Membrane Permeable-Phenotype (%): 4%
  Population Mitochondria Different-Phenotype (%): 3%
  Population Mitotic Cells (%): 10%
  Population Normal (%): 98%
  Population Pyknosed Nuclei (%): 7%
  Population Tubulin-Different-Phenotype (%): 2%
  Total Cell Count: 554
[12]
  Population Apoptotic (%): 81%
  Population Fragmented Nuclei (%): 12%
  Population Healthy Nuclei (%): 78%
  Population Hoechst High Intensity Objects (%): 0%
  Population Membrane Permeable-Phenotype (%): 7%
  Population Mitochondria Different-Phenotype (%): 1%
  Population Mitotic Cells (%): 18%
  Population Normal (%): 100%
  Population Pyknosed Nuclei (%): 9%
  Population Tubulin-Different-Phenotype (%): 3%
  Total Cell Count: 238

## CC(C)(O)C(=O)N1CCN(c2ccc(C(F)(F)F)c(C3=C(c4c[nH]c5ccccc45)C(=O)NC3=O)c2)CC1
[1]
  Population Apoptotic (%): 88%
  Population Fragmented Nuclei (%): 29%
  Population Healthy Nuclei (%): 63%
  Population Hoechst High Intensity Objects (%): 3%
  Population Membrane Permeable-Phenotype (%): 5%
  Population Mitochondria Different-Phenotype (%): 2%
  Population Mitotic Cells (%): 11%
  Population Normal (%): 96%
  Population Pyknosed Nuclei (%): 7%
  Population Tubulin-Different-Phenotype (%): 3%
  Total Cell Count: 238
[2]
  Population Apoptotic (%): 92%
  Population Fragmented Nuclei (%): 14%
  Population Healthy Nuclei (%): 75%
  Population Hoechst High Intensity Objects (%): 1%
  Population Membrane Permeable-Phenotype (%): 4%
  Population Mitochondria Different-Phenotype (%): 4%
  Population Mitotic Cells (%): 7%
  Population Normal (%): 98%
  Population Pyknosed Nuclei (%): 9%
  Total Cell Count: 134
[3]
  Population Apoptotic (%): 76%
  Population Fragmented Nuclei (%): 37%
  Population Healthy Nuclei (%): 46%
  Population Hoechst High Intensity Objects (%): 6%
  Population Membrane Permeable-Phenotype (%): 39%
  Population Mitochondria Different-Phenotype (%): 23%
  Population Mitotic Cells (%): 24%
  Population Normal (%): 93%
  Population Pyknosed Nuclei (%): 16%
  Population Tubulin-Different-Phenotype (%): 30%
  Total Cell Count: 166
[4]
  Population Apoptotic (%): 50%
  Population Fragmented Nuclei (%): 6%
  Population Healthy Nuclei (%): 77%
  Population Hoechst High Intensity Objects (%): 1%
  Population Membrane Permeable-Phenotype (%): 14%
  Population Mitochondria Different-Phenotype (%): 14%
  Population Mitotic Cells (%): 50%
  Population Normal (%): 98%
  Population Tubulin-Different-Phenotype (%): 15%
  Total Cell Count: 148
[5]
  Population Apoptotic (%): 89%
  Population Fragmented Nuclei (%): 27%
  Population Healthy Nuclei (%): 61%
  Population Hoechst High Intensity Objects (%): 3%
  Population Membrane Permeable-Phenotype (%): 7%
  Population Mitochondria Different-Phenotype (%): 3%
  Population Mitotic Cells (%): 10%
  Population Normal (%): 96%
  Population Pyknosed Nuclei (%): 11%
  Population Tubulin-Different-Phenotype (%): 5%
  Total Cell Count: 263
[6]
  Population Apoptotic (%): 82%
  Population Fragmented Nuclei (%): 22%
  Population Healthy Nuclei (%): 67%
  Population Hoechst High Intensity Objects (%): 0%
  Population Membrane Permeable-Phenotype (%): 4%
  Population Mitochondria Different-Phenotype (%): 2%
  Population Mitotic Cells (%): 17%
  Population Normal (%): 100%
  Population Pyknosed Nuclei (%): 9%
  Population Tubulin-Different-Phenotype (%): 2%
  Total Cell Count: 172
[7]
  Population Apoptotic (%): 87%
  Population Fragmented Nuclei (%): 48%
  Population Healthy Nuclei (%): 27%
  Population Hoechst High Intensity Objects (%): 6%
  Population Membrane Permeable-Phenotype (%): 11%
  Population Mitochondria Different-Phenotype (%): 34%
  Population Mitotic Cells (%): 12%
  Population Normal (%): 93%
  Population Pyknosed Nuclei (%): 24%
  Population Tubulin-Different-Phenotype (%): 15%
  Total Cell Count: 172
[8]
  Population Apoptotic (%): 70%
  Population Fragmented Nuclei (%): 16%
  Population Healthy Nuclei (%): 53%
  Population Hoechst High Intensity Objects (%): 2%
  Population Membrane Permeable-Phenotype (%): 15%
  Population Mitochondria Different-Phenotype (%): 24%
  Population Mitotic Cells (%): 29%
  Population Normal (%): 97%
  Population Pyknosed Nuclei (%): 29%
  Population Tubulin-Different-Phenotype (%): 11%
  Total Cell Count: 152
[9]
  Population Apoptotic (%): 95%
  Population Fragmented Nuclei (%): 21%
  Population Healthy Nuclei (%): 65%
  Population Hoechst High Intensity Objects (%): 3%
  Population Membrane Permeable-Phenotype (%): 6%
  Population Mitochondria Different-Phenotype (%): 4%
  Population Mitotic Cells (%): 4%
  Population Normal (%): 96%
  Population Pyknosed Nuclei (%): 12%
  Population Tubulin-Different-Phenotype (%): 5%
  Total Cell Count: 377
[10]
  Population Apoptotic (%): 85%
  Population Fragmented Nuclei (%): 17%
  Population Healthy Nuclei (%): 73%
  Population Hoechst High Intensity Objects (%): 1%
  Population Membrane Permeable-Phenotype (%): 7%
  Population Mitochondria Different-Phenotype (%): 3%
  Population Mitotic Cells (%): 14%
  Population Normal (%): 98%
  Population Pyknosed Nuclei (%): 9%
  Population Tubulin-Different-Phenotype (%): 2%
  Total Cell Count: 233
[11]
  Population Apoptotic (%): 95%
  Population Fragmented Nuclei (%): 57%
  Population Healthy Nuclei (%): 11%
  Population Hoechst High Intensity Objects (%): 14%
  Population Membrane Permeable-Phenotype (%): 27%
  Population Mitochondria Different-Phenotype (%): 16%
  Population Mitotic Cells (%): 4%
  Population Normal (%): 85%
  Population Pyknosed Nuclei (%): 30%
  Population Tubulin-Different-Phenotype (%): 11%
  Total Cell Count: 177
[12]
  Population Apoptotic (%): 96%
  Population Fragmented Nuclei (%): 31%
  Population Healthy Nuclei (%): 27%
  Population Hoechst High Intensity Objects (%): 7%
  Population Membrane Permeable-Phenotype (%): 17%
  Population Mitochondria Different-Phenotype (%): 14%
  Population Mitotic Cells (%): 3%
  Population Normal (%): 92%
  Population Pyknosed Nuclei (%): 41%
  Population Tubulin-Different-Phenotype (%): 17%
  Total Cell Count: 163
